Results as given in ChEMBL document CHEMBL4364248, “Discovery of 1,2,4-oxadiazole-Containing hydroxamic acid derivatives as histone deacetylase inhibitors potential application in cancer therapy” (Eur J Med Chem, 2019).
pIC50: −log10 of the molar value.

Assays:
[1] = biological target: Histone deacetylase 1 (Homo sapiens, UniProt Q13547); assay: Inhibition of recombinant full length HDAC1 (unknown origin) using Ac-peptide-AMC as substrate at 100 nM after 1 hr by fluorescence assay relative to control
Outline: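 Full-length recombinant HDAC1 or HDAC6 was incubated with compound, trypsin and Ac-peptide-AMC substrate for 1 h at room temperature. Fluorescence was read at ex 355/em 460 nm. Inhibition was calculated against the DMSO vehicle control.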

[2] = biological target: Histone deacetylase 2 (Homo sapiens, UniProt Q92769); assay: Inhibition of recombinant full length human HDAC2 expressed in sf9 insect cells using Ac-peptide-AMC as substrate after 1 hr by fluorescence assay; type: cell-based
[3] = biological target: Histone deacetylase 4 (Homo sapiens, UniProt P56524); assay: Inhibition of recombinant full length human HDAC4 expressed in sf9 insect cells using Ac-peptide-AMC as substrate after 1 hr by fluorescence assay
[4] = biological target: Protein deacetylase HDAC6 (Homo sapiens, UniProt Q9UBN7); assay: Inhibition of recombinant full length HDAC6 (unknown origin) using Ac-peptide-AMC as substrate after 1 hr by fluorescence assay
[5] = biological target: Polyamine deacetylase HDAC10 (Homo sapiens, UniProt Q969S8); assay: Inhibition of recombinant N-terminal FLAG-tagged human HDAC10 (2 to 631 residues) expressed in baculovirus infected Sf9 cells using Ac-peptide-AMC as substrate after 1 hr by fluorescence assay
[6] = tested on: MM1.S; assay: Antiproliferative activity against human MM1S cells after 72 hrs by MTT assay; type: functional, cell-based
[7] = tested on: Ramos; assay: Antiproliferative activity against human Ramos cells after 72 hrs by MTT assay; type: functional, cell-based
[8] = tested on: Leukemia cell; assay: Antiproliferative activity against human AML patient derived primary leukemia cells after 72 hrs by MTT assay; type: functional, cell-based
[9] = biological target: Histone deacetylase 1/2/3 (Homo sapiens) (UniProt Q13547+O15379+Q92769); assay: Inhibition of HDAC1/2/3 in human MM1S cells assessed as increase in H3 acetylation after 6 hrs by Western blot analysis; type: cell-based
[10] = tested on: JeKo-1; assay: Cell cycle arrest in human JeKo1 cells assessed as accumulation at S phase at 100 nM after 24 hrs by propidium iodide staining based flow cytometric analysis (reference value: 26.13 %); type: functional
[11] = tested on: JeKo-1; assay: Cell cycle arrest in human JeKo1 cells assessed as accumulation at G1 phase at 1000 nM after 24 hrs by propidium iodide staining based flow cytometric analysis (reference value: 63.16 %); type: functional
[12] = tested on: JeKo-1; assay: Cell cycle arrest in human JeKo1 cells assessed as accumulation at G2/M phase at 1000 nM after 24 hrs by propidium iodide staining based flow cytometric analysis (reference value: 10.71 %); type: functional
[13] = tested on: JeKo-1; assay: Induction of apoptosis in human JeKo1 cells assessed as viable cells at 100 nM after 48 hrs by annexin V-FITC/propidium iodide staining-based flow cytometric method (reference value: 91.6 %); type: functional; conditions: JeKo-1, 48 h, read-out: Activity
Outline: (§1)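 Jeko-1 cells were grown in RPMI-1640 with 10% FBS at 37 °C under 5% CO2. They were exposed to 0, 10, 100 or 1000 nM for 48 h, then apoptosis induction was analysed.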

[14] = tested on: JeKo-1; assay: Induction of apoptosis in human JeKo1 cells assessed as early apoptotic cells at 100 nM after 48 hrs by annexin V-FITC/propidium iodide staining-based flow cytometric method (reference value: 3.34 %); type: functional; outline: as §1
[15] = tested on: JeKo-1; assay: Induction of apoptosis in human JeKo1 cells assessed as viable cells at 1000 nM after 48 hrs by annexin V-FITC/propidium iodide staining-based flow cytometric method (reference value: 91.6 %); type: functional; conditions: JeKo-1, 48 h, read-out: Activity; outline: as §1
[16] = tested on: JeKo-1; assay: Induction of apoptosis in human JeKo1 cells assessed as late apoptotic cells at 1000 nM after 48 hrs by annexin V-FITC/propidium iodide staining-based flow cytometric method (reference value: 3.07 %); type: functional; outline: as §1
[17] = tested on: JeKo-1; assay: Induction of apoptosis in human JeKo1 cells assessed as necrotic cells at 1000 nM after 48 hrs by annexin V-FITC/propidium iodide staining-based flow cytometric method (reference value: 2.03 %); type: functional; outline: as §1
[18] = tested on: JeKo-1; assay: Induction of apoptosis in human JeKo1 cells after 48 hrs by annexin V-FITC/propidium iodide staining-based flow cytometric method; type: functional, cell-based; outline: as §1
[19] = Clearance in Sprague-Dawley rat at 5 mg/kg, iv measured upto 24 hrs by LC-MS/MS analysis; type: ADME, organism-based; conditions: in vivo
Outline: (§2)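 SD rats (200-250 g), six per time point, given 5 mg/kg as a tail-vein bolus or orally. Blood was taken by cardiac puncture before dosing and at 5, 15, 30, 45 min and 1, 2, 4, 6, 8, 10, 12 and 24 h. Plasma was spun at 4000 g for 15 min at 4 °C and stored at -80 °C. Analysis was LC-MS/MS with multiple-reaction monitoring, followed by noncompartmental analysis.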

[20] = AUC ( 0 to t) in Sprague-Dawley rat at 5 mg/kg, iv measured upto 24 hrs by LC-MS/MS analysis; type: ADME, organism-based; design: dose 5 mg/kg, time < 24 hr, route intravenous; conditions: in vivo; outline: as §2
[21] = Half life in Sprague-Dawley rat at 5 mg/kg, iv measured upto 24 hrs by LC-MS/MS analysis; type: ADME, organism-based; conditions: in vivo; outline: as §2
[22] = Clearance in Sprague-Dawley rat at 5 mg/kg, po measured upto 24 hrs by LC-MS/MS analysis; type: ADME, organism-based; conditions: in vivo; outline: as §2
[23] = Volume of distribution at steady state in Sprague-Dawley rat at 5 mg/kg, po measured upto 24 hrs by LC-MS/MS analysis; type: ADME, organism-based; conditions: in vivo
Outline: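 SD rats (200-250 g), six per time point, given 5 mg/kg orally; blood drawn by cardiac puncture at 0, 5, 15, 30, 45 min and 1, 2, 4, 6, 8, 10, 12, 24 h, held on ice. Plasma separated by centrifugation (4000 g, 15 min, 4 °C), stored at -80 °C, assayed by LC-MS/MS in multiple-reaction monitoring mode; parameters from noncompartmental analysis.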

[24] = AUC ( 0 to t) in Sprague-Dawley rat at 5 mg/kg, po measured upto 24 hrs by LC-MS/MS analysis; type: ADME, organism-based; design: dose 5 mg/kg, time < 24 hr, route oral; conditions: in vivo; outline: as §2
[25] = Cmax in Sprague-Dawley rat at 5 mg/kg, po measured upto 24 hrs by LC-MS/MS analysis; type: ADME, organism-based; design: dose 5 mg/kg, route oral; conditions: in vivo; outline: as §2
[26] = Half life in Sprague-Dawley rat plasma at 5 mg/kg, po measured upto 24 hrs by LC-MS/MS analysis; type: ADME, organism-based; outline: as §2
[27] = Toxicity in NOD/SCID mouse xenografted with human Daudi cells at 20 mg/kg, po treated on day 1,3 and 5 per week and measured for every 2 days; type: organism-based; conditions: in vivo, 48 h
Outline: (§3)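 Female NOD/SCID mice (5–6 weeks) bearing s.c. Daudi xenografts, six per group. Dosing was 10 mg/kg i.v. or 20 mg/kg p.o. in 8% HP-β-CD on days 1, 3 and 5 weekly. Behaviour was observed, and organ tissues were collected at sacrifice for H&E staining.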

[28] = Toxicity in NOD/SCID mouse xenografted with human Daudi cells assessed as abnormal behavior at 10 mg/kg, iv treated on day 1,3 and 5 per week and measured for every 2 days; type: organism-based; conditions: in vivo, 48 h; outline: as §3
[29] = Toxicity in NOD/SCID mouse xenografted with human Daudi cells at 10 mg/kg, iv treated on day 1,3 and 5 per week and measured for every 2 days; type: organism-based; conditions: in vivo, 48 h; outline: as §3

Sequence of Histone deacetylase 1 (Q13547 whole entry): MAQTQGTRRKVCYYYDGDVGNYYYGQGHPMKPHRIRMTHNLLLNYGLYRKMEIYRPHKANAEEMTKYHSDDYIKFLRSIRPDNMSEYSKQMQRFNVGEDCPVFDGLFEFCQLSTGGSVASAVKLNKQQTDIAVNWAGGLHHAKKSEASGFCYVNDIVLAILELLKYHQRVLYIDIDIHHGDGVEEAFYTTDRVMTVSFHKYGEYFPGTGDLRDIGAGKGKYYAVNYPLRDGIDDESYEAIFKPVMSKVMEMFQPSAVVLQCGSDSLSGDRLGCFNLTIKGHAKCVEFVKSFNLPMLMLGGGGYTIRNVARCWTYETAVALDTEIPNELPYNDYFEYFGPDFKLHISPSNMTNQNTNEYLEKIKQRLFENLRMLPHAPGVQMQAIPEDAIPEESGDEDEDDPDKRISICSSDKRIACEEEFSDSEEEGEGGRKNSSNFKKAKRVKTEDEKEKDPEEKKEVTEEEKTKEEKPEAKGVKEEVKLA
Sequence of Protein deacetylase HDAC6 (Q9UBN7 whole entry, the tested form may be a part): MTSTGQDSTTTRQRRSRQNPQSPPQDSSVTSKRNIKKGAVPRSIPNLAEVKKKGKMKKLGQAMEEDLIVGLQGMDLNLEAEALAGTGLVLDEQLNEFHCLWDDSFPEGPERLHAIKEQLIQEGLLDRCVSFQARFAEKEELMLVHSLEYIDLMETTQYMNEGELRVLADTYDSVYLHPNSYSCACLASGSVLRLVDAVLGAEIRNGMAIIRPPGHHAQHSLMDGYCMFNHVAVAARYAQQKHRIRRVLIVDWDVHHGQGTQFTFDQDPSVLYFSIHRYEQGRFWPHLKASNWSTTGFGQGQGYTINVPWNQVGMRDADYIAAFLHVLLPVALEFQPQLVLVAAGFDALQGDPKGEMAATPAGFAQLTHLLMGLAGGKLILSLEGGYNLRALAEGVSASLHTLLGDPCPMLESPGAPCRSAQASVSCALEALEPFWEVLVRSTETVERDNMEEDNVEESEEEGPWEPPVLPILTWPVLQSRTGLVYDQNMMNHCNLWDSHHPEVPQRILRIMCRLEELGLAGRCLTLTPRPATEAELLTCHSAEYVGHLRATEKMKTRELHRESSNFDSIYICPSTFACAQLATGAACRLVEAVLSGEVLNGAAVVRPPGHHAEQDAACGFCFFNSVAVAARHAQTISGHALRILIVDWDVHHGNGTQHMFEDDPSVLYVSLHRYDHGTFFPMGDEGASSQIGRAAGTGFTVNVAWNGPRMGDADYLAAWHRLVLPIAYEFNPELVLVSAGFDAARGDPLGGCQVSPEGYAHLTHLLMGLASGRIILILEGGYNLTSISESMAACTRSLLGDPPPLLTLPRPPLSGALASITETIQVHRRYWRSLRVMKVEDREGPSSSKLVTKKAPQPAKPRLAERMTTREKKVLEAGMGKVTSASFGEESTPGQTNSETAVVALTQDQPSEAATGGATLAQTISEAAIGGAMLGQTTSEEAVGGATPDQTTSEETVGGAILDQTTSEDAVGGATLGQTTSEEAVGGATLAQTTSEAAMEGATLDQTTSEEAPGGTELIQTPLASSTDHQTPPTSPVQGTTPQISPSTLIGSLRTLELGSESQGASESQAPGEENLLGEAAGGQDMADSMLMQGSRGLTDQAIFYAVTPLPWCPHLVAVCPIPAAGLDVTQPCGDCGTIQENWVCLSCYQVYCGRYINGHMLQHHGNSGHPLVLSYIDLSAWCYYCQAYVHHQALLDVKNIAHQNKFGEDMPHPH
Sequence of Polyamine deacetylase HDAC10 (Q969S8 whole entry, the tested form may be a part): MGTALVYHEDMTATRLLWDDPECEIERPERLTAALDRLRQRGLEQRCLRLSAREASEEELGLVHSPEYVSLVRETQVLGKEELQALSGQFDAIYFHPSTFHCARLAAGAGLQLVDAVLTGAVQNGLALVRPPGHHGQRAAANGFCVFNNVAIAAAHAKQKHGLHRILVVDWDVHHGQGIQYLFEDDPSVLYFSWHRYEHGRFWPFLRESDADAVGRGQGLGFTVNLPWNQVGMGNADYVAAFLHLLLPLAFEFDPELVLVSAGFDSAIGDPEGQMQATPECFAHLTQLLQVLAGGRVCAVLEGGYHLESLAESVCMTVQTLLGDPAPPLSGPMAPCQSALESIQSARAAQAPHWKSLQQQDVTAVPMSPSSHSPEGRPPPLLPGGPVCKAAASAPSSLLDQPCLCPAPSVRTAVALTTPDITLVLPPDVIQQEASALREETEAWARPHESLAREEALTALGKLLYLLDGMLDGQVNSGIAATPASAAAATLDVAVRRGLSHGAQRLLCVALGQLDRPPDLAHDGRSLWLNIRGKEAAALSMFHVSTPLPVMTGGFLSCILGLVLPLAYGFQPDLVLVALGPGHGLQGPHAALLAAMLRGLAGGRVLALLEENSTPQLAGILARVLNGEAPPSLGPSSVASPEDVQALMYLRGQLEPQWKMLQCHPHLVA
Sequence of Histone deacetylase 4 (P56524 whole entry): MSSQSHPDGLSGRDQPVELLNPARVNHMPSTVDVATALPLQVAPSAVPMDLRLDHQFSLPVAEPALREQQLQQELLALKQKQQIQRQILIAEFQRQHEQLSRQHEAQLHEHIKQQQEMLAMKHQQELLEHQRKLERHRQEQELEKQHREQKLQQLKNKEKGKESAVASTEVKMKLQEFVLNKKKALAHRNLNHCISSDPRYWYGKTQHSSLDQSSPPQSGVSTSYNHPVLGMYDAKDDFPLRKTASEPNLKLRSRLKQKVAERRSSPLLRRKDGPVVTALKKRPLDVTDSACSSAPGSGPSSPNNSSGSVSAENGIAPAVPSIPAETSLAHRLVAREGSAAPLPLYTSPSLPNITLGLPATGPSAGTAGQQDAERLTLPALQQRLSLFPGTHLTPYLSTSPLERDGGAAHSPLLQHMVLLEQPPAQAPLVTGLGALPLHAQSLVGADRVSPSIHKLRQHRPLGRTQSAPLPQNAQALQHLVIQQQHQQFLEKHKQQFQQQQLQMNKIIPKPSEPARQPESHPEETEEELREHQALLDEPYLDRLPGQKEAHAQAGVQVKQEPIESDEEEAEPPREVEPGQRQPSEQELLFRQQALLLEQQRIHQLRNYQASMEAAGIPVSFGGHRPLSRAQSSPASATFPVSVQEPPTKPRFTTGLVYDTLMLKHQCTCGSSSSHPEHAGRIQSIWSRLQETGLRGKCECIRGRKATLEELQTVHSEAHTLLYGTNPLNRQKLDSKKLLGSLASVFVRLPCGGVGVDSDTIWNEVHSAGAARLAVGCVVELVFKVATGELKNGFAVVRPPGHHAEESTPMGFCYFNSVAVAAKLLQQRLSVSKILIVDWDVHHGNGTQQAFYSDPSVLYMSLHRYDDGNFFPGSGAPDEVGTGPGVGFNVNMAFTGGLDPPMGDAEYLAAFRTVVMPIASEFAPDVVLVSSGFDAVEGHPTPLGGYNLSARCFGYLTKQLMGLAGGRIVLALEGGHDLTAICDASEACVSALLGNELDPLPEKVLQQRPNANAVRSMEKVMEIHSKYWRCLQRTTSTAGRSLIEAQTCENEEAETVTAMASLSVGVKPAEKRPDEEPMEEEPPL
Sequence of Histone deacetylase 2 (Q92769 whole entry): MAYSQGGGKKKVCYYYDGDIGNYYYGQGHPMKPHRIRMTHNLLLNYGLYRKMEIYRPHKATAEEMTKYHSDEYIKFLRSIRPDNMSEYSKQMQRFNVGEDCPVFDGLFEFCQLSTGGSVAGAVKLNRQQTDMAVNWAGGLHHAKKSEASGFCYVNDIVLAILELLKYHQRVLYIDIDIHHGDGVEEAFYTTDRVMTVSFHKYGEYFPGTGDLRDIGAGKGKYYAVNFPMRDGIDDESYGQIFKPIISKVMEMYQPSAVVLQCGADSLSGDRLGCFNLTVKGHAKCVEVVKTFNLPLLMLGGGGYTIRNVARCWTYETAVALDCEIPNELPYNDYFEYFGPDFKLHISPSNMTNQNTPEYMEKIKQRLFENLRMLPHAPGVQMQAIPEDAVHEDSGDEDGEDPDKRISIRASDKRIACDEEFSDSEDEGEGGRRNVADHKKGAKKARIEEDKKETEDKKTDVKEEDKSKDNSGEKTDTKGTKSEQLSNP

- inhibition [1]: 96%
- pIC50 [2]: 8.44
- pIC50 [3]: 6.33
- pIC50 [4]: 7.25
- pIC50 [5]: 6.99
- pIC50 [6]: 8.01
- pIC50 [7]: 7.75
- pIC50 [8]: 7.21 to 7.67
- inhibition [9]: Dose-dependent effect
- clearance [19]: 198 mL/min/kg
- AUC(0-t) at 24 h [20]: 433 ng·h/mL
- half-life [21]: 23.4 min
- CL/F [22]: 372 mL/min/kg
- Vdss [23]: 29.13 L/kg
- AUC(0-t) at 24 h [24]: 232 ng·h/mL
- Cmax [25]: 241 ng/mL
- half-life [26]: 60.6 min
Structure (SMILES): Cc1ccc(CN2CCC(c3noc(CN(C)c4ncc(C(=O)NO)cn4)n3)CC2)cc1
- Activity [10]: 8.5%
- Activity [11]: 82.86%
- Activity [12]: 4.32%
- viability at 0.1 µM [13]: 54.3%
- Activity [14]: 28.3%
- viability at 1 µM [15]: 26.9%
- Activity [16]: 30.4%
- Activity [17]: 0.096%
- Activity [18]: Dose-dependent effect
- Activity [27]: Non-Toxic
- Activity [28]: Non-Toxic
- Activity [29]: Non-Toxic
